High-throughput results as filed in PubChem BioAssay.
TRPC6 inhibitor = inhibitors of mouse TRPC6 channel. AID 2553. B-score at 10 µM. HEK293-TRPC6, membrane potential dye, ACh-evoked depolarization; stronger effect = lower value. Q61143. hit rate 1.1% among 310,000;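 active means B-score under library mean minus 3 SD, initial fluorescence not abnormally high, positive integrated signal ratio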;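 further: B-score derived from integrated fluorescence ratio over the kinetic read; more negative B-score means stronger inhibition of depolarization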
TRPC4 block = inhibitors of mouse TRPC4 channel | AID 2247 | HEK293 TRPC4beta/mu-opioid, DAMGO-evoked Fluo4 calcium flux; stronger effect = lower value | Q9QUQ5 | hit rate 0.39% among 300,000 | B-score at 10 µM;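 active means B-score over 3 SD under the library average, no early fluorescence shift, positive overall ratio signal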
Target sequence (Q9QUQ5 whole entry, looked up): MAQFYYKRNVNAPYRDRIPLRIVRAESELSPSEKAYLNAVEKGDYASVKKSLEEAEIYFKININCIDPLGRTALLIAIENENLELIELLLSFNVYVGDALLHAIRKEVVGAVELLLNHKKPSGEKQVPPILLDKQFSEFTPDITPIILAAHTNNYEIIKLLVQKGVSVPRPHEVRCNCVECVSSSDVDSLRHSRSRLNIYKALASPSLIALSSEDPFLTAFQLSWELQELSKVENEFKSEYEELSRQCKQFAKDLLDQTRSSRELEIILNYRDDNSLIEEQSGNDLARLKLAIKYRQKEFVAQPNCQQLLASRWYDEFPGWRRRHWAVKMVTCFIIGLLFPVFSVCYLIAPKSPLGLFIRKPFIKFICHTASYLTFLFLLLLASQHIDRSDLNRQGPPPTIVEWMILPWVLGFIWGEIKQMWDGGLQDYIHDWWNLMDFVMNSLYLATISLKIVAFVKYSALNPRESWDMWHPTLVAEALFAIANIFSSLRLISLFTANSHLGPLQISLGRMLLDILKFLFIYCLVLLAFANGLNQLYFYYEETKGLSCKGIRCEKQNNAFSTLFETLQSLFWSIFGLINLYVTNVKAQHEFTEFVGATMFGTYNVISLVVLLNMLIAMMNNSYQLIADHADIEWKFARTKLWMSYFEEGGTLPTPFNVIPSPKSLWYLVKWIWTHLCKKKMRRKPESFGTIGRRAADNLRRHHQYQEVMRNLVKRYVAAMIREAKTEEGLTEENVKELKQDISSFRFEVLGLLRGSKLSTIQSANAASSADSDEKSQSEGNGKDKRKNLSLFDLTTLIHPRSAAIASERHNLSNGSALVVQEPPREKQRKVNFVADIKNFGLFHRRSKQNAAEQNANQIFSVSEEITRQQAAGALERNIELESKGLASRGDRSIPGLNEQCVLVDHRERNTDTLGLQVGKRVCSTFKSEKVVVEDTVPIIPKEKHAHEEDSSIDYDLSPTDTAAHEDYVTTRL
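Assay system: HEK293 cells with stable TRPC4beta plus mu-opioid receptor expression; Probe or stimulus: DAMGO in two steps, submaximal then maximal; Dosing: single-point compound dosing; Measured by: Fluo4 calcium-dye fluorescence, kinetic read; Read-out basis: B score from integrated Fluo4 fluorescence ratio.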
TRPC4 PAM = TRPC4 (mouse) allosteric potentiation. Q9QUQ5. HEK293 TRPC4beta/mu-opioid, DAMGO EC20, Fluo-4 Ca2+ flux; stronger effect = higher value. B-score at 10 µM. hit rate 0.42% among 310,000;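 active means B-score of calcium response area above 5 SD of library B-scores, with initial fluorescence ratio within 5 SD of library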;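 further: B-score of integrated fluorescence ratio over time as area under calcium response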
TRPC4 act = activators of mouse TRPC4 channel | B-score at 10 µM | hit rate 0.49% among 310,000 | Q9QUQ5 | AID 2237 | HEK293 TRPC4beta/mu-opioid, Fluo4 calcium fluorescence; stronger effect = higher value;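 active means B-score above 5 SD of library B-scores, and initial fluorescence ratio not above library mean plus 5 SD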;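 further: positive B-score marks a calcium rise read as TRPC4 activation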
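Assay system: HEK293 cells stably co-expressing mouse TRPC4beta and mu-opioid receptor / Timing: Fluo4 dye loading 45 min at room temperature, 110 s recording / Signal: Fluo4 calcium-sensitive dye fluorescence, kinetic, 1 Hz baseline / Read-out: integrated baseline-normalised fluorescence ratio, converted to per-well B score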
TRPC6 act = mouse TRPC6 channel activation; B-score at 10 µM; Q61143; HEK293-TRPC6 membrane potential dye fluorescence; stronger effect = higher value; hit rate 0.13% among 310,000;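 active means B-score of the integrated fluorescence ratio above library mean plus 3 SD, and starting fluorescence ratio within library mean plus 5 SD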;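 further: higher score means more depolarization so channel activation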
TRPC4 spec 2 = second check of whether TRPC6 inhibitors also affect mouse TRPC4; shares compounds with TRPC6 inhibitor; HEK293 TRPC4/MOR, membrane potential dye fluorescence; channel activated by saturating DAMGO dose; inhibition, % at 10 µM; hit rate 42% among 920; AID 2776;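 active means compounds whose fluorescence signal differed from control wells by over 3 SD, either direction, in both duplicate plates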
TRPC4 spec = tests whether TRPC6 inhibitors also affect mouse TRPC4 | hit rate 61% among 920 | shares compounds with TRPC6 inhibitor | activity change, negative = inhibition, % at 10 µM | AID 2777 | HEK293 TRPC4/mu-opioid, membrane potential fluorescence;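 active means rise or fall in signal beyond 3 SD of buffer-only wells in both replicate plates, either sign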;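 further: integrated kinetic ratio of fluorescence range over baseline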
HEK293 MPD ctr 2-1 = second counter-screen for TRPC6 inhibitors: parental HEK293 cells; shares compounds with TRPC6 inhibitor; parental HEK293 membrane potential dye fluorescence; maximal acetylcholine challenge after compound addition; signal change vs control, % at 10 µM; hit rate 31% among 920;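 active means membrane potential signal moving either way by over 3 SD of the maximum-effect control, in both duplicate plates, meaning non-specific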
HEK293 MPD ctr-1 = parental HEK293 nonspecific activity of TRPC6 inhibitors. membrane potential signal change, % at 10 µM. parental HEK293 membrane potential dye fluorescence. shares compounds with TRPC6 inhibitor. AID 2780. hit rate 60% among 920;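 active means membrane potential signal shifting up or down by more than 3 SD of buffer-only wells, on both duplicate plates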
HEK293 MPD ctr-2 = parental HEK293 nonspecific activity of TRPC6 modulators. shares compounds with TRPC6 inhibitor. membrane potential dye fluorescence. membrane potential signal change, % at 10 µM. hit rate 51% among 2,400. AID 488924;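 active means membrane potential signal moves up or down beyond 5 SD from buffer-only wells, on both duplicate plates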
HEK293 MPD ctr 2-2 = second counter-screen for TRPC6 modulators: effect in parental HEK293 cells | AID 488926 | hit rate 14% among 2,400 | membrane potential dye fluorescence; after compound, maximal acetylcholine stimulation | inhibition, % at 10 µM | shares compounds with TRPC6 inhibitor;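 active means membrane potential signal drops by more than 5 SD from the mean control signal, in both duplicate plates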;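 further: plate controls were acetylcholine ECmax control wells for no effect and buffer only wells for full effect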
TRPC4 ctr mod = mouse TRPC4 off-target activity of TRPC6 modulators | shares compounds with TRPC6 inhibitor | HEK293 TRPC4/mu-opioid, membrane potential fluorescence | percent change from control (negative = decrease, positive = increase), % at 10 µM | hit rate 69% among 2,400;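 active means membrane potential signal moved up or down beyond 5 SD of buffer control wells, in both duplicate plates, actives on both sides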;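 further: plate controls were assay buffer wells for no effect and DAMGO maximal-effect wells for full effect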
TRPC4 ctr inh 2 = second check of whether TRPC6 modulators also affect mouse TRPC4. hit rate 55% among 2,400. AID 488928. HEK293 TRPC4/mu-opioid, membrane potential dye fluorescence; stimulated with maximal-effect DAMGO. inhibition, % at 10 µM. shares compounds with TRPC6 inhibitor;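 active means drop in membrane potential signal beyond 5 SD of the control wells in both duplicate plates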;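 further: TRPC4 counter screen for TRPC6 hits run under conditions tuned for TRPC6 not TRPC4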
TRPC6 block conf = mouse TRPC6 inhibitor confirmation; shares compounds with TRPC6 inhibitor; HEK293-TRPC6, membrane potential dye, ACh-evoked depolarization; inhibition, % at 10 µM; hit rate 43% among 3,300; AID 488960;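 active means fluorescence ratio falls more than 5 SD below the full-stimulation control mean, in both duplicate runs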;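 further: integrated fluorescence ratio of peak minus minimum over baseline after agonist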
TRPC6 act confirm = mouse TRPC6 activator confirmation; shares compounds with TRPC6 inhibitor; HEK293-TRPC6 membrane potential dye fluorescence, FDSS; activation, % at 10 µM; hit rate 11% among 2,800; AID 488961;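 active means ratio signal rise beyond 5 SD above unstimulated control wells' mean, seen in both duplicate runs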;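 further: plate controls were buffer EC0 wells for no effect and acetylcholine ECmax response for full effect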
* = called active by the depositor; i = inactive; . = not tested or not shown; + = active, no number. Shown are actives, neighbours in structure and some others; about 2.3% of the full set was active somewhere.

SMILES | TRPC6 inhibitor | TRPC4 block | TRPC4 PAM | TRPC4 act | TRPC6 act | HEK293 MPD ctr-2 | HEK293 MPD ctr 2-2 | TRPC4 ctr mod | TRPC4 ctr inh 2 | TRPC6 block conf | TRPC6 act confirm | others
CN(C)CCCN(C(=O)CCc1ccccc1)c1nc2c(F)cccc2s1 | i | i | i | i | i | . | . | . | . | . | .
CCCCSc1nc2[nH]ncc2c(=O)[nH]1 | i | i | i | i | i | . | . | . | . | . | .
CCN1CCN(c2cc(C)c3cc(NC(=O)c4ccc(C)c(C)c4)ccc3n2)CC1 | i | i | i | i | i | . | . | . | . | . | .
O=c1c2ccccc2n(CC(O)CN2CCCCC2)c2ccccc12 (stereo not given) | -5.16* | i | i | i | i | -104.5%* | i | -16.0%* | 49.0%* | i | i
COc1ccc(Cl)cc1Nc1nc(N)c2ccccc2n1 | -10.8* | i | i | i | i | . | . | . | . | 80.9%* | i | TRPC4 spec 2=46.5%*;TRPC4 spec=-20.0%*;HEK293 MPD ctr 2-1=i;HEK293 MPD ctr-1=-185.0%*
O=C(NCc1ccccc1)C1CCCN1S(=O)(=O)c1ccc(Cl)cc1 (stereo not given) | i | i | i | i | i | . | . | . | . | . | .
CCN(CC)CCCN(C(=O)c1ccc(Br)cc1)c1nc(-c2ccc(OC)cc2)cs1 | -6.16* | i | i | i | i | i | i | i | 72.0%* | 53.0%* | i
COc1ccc(S(=O)(=O)N2CCCCCC2)cc1NC(=O)Cc1cc(OC)c(OC)c(OC)c1 | i | i | i | i | i | . | . | . | . | . | .
CCN(CC)CCN1c2ccccc2Sc2ccccc21 | -6.25* | -6* | i | i | i | 92.0%* | i | 49.0%* | 64.5%* | 55.0%* | .
CN1CCc2c(n(CC(O)CNCc3ccccc3)c3ccccc23)C1=O (stereo not given) | i | i | i | i | i | . | . | . | . | . | .
COc1ccc2nc(C)cc(Nc3ccc(N4CCN(C)CC4)cc3)c2c1 | -9.6* | i | i | i | i | . | . | . | . | 85.7%* | i | TRPC4 spec 2=57.0%*;TRPC4 spec=-23.6%*;HEK293 MPD ctr 2-1=-94.5%*;HEK293 MPD ctr-1=-291.5%*
Nc1ccc(NC(=O)c2cccc(C(=O)Nc3ccc(N)cc3Cl)c2)c(Cl)c1 | i | i | i | i | i | . | . | . | . | . | .
COc1ccc(NS(=O)(=O)c2ccc3c(c2)NC(=O)CO3)c(OC)c1 | i | i | i | i | i | . | . | . | . | . | .
CC1CN(C2=Nc3cccc4cccc2c34)CC(C)O1 (stereo not given) | -7.34* | i | i | i | i | -152.5%* | i | -71.5%* | 45.5%* | 58.0%* | i
COC(=O)c1c(N2C(=O)Nc3ccccc3N2O)sc2c1CCCC2 | i | i | i | i | 11.8* | 155.0%* | i | 18.5%* | i | i | 75.5%*
Cc1c(C)n(CCc2ccccc2)c2ncnc(NCCCN(C)C)c12 | -6.32* | i | i | i | i | -70.5%* | i | -22.0%* | 58.0%* | 57.5%* | i
Cn1c2ccc(F)cc2c2nnc(SCCN3CCCCC3)nc21 | -7.39* | i | i | i | i | . | . | . | . | i | i | TRPC4 spec 2=76.5%*;TRPC4 spec=-12.5%*;HEK293 MPD ctr 2-1=16.5%*;HEK293 MPD ctr-1=-203.5%*
COc1cc(OC)c2ccc(=O)oc2c1C(CCN1CCCC(C)C1)c1ccc(N(C)C)cc1 (stereo not given) | -5.72* | i | i | i | i | -112.5%* | i | -26.0%* | 70.0%* | 49.0%* | i
Cc1ccc(N2C(=O)c3cccc4cccc(c34)C2=O)cc1 | i | i | i | i | i | . | . | . | . | . | .
CCc1nc2ccc(C)cc2c(C(=O)NC2CCCCC2C)c1C (stereo not given) | i | i | i | i | 13.6* | 425.5%* | i | 102.5%* | 31.0%* | i | 148.0%*
Cc1ccc(C(=O)N2CCN(S(=O)(=O)c3ccc(C)cc3)CC2)cc1 | -5.13* | i | i | i | i | i | i | i | i | 79.0%* | .
CCCCN1CCc2c1nc1ccc(Br)cc1c2N | -6.35* | i | i | i | i | -132.0%* | 98.0%* | -37.0%* | 93.0%* | 88.5%* | i
O=C(C1COc2ccccc2O1)N1CCN(c2nc3ccccc3s2)CC1 (stereo not given) | i | i | i | i | i | . | . | . | . | . | .
Cn1c(O)c(/C=N/NC(=O)c2cc3ccccc3cc2O)c2ccccc21 | i | i | 33* | 105* | 44.4* | + | i | 297.5%* | i | i | 256.0%*
CCCCOC(=O)/C(=C/c1cn(C)c2ccccc12)NC(=O)c1ccc(OC)cc1 | i | i | i | i | i | . | . | . | . | . | .
CCOC(=O)c1c(C)n(C)c2ccc(O)c(CN3CCCCC3)c12 | -8* | i | i | i | i | -172.5%* | i | -30.5%* | 59.0%* | 65.5%* | i
O=C(c1cccc(C(F)(F)F)c1)C1CCCN(Cc2ccc(OCCO)cc2)C1 (stereo not given) | i | i | i | i | i | . | . | . | . | . | .
CN(c1ccc(C(=O)NCCCn2ccnc2)cc1)S(C)(=O)=O | i | i | i | i | i | . | . | . | . | . | .
CCOc1ncccc1C(=O)OCC(=O)c1cccc(Br)c1 | i | i | i | i | i | . | . | . | . | . | .
